Screening data deposited in PubChem by The Scripps Research Institute Molecular Screening Center.
5HT1a antag: antagonists of human 5-HT1a serotonin receptor; P08908; CHO 5-HT1a Ga15 NFAT-bla reporter, antagonist mode; inhibition, % at 10 µM; 62,000 tested, 0.68% active;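 active = inhibition above the mean of all tested compounds plus 3 SD, cut at about 43% in these data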;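 also: receptor stimulated by 5-CT agonist at 100 nM near EC80; beta-lactamase reporter measured by ratiometric fluorescence of a cleavable substrate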
5HT1E ag: 5-HT1E (human) receptor agonism. P28566. CHO 5-HT1E Ga15 NFAT-bla reporter, FRET; 0% DMSO wells, 100% control agonist wells. activation, % at 6 µM. 65,000 tested, 0.69% active;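 active = activation above a set limit, the screen-wide mean activation plus 3 SD, cut at about 8.5% in these data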;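 also: 100% = positive control agonist at 1 µM giving full maximal response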
S1P3 ag: agonists of human S1P3 receptor | S1P3 NFAT-BLA reporter cells, agonism, FRET ratio; relative to 1 µM S1P, basal subtracted | activation, % at 4.5 µM | 60,000 tested, 0.1% active;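 active = activation above the screen-wide mean plus 3 SD, cut at about 4.5% in these data, passing the limit was not always enough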
Target sequence (Q99500 whole entry, looked up): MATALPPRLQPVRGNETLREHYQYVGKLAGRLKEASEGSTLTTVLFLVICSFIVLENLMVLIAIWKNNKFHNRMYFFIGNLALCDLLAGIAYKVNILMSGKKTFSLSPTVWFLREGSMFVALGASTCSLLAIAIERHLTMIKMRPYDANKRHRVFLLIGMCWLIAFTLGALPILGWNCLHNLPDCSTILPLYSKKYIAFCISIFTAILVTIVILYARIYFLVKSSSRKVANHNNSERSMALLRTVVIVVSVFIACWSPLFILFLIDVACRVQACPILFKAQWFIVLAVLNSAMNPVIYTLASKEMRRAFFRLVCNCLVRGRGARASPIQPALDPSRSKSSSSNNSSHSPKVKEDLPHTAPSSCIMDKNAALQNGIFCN
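Assay system: stable CHO line with human S1P3, Gα16, NFAT-BLA reporter; Detection: FRET β-lactamase substrate fluorescence, excitation 405 nm, 460/535 nm emission ratio, background-subtracted; Read-out: percent activation versus median 1 µM S1P response, basal-subtracted, per plate; Incubation: cells plated overnight, compound 4 h 37 °C, substrate 2 h RT.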
HTR1E antagonist: blocks the human 5-HT1E serotonin receptor; 65,000 tested, 0.99% active; P28566; inhibition, % at 6 µM; CHO 5-HT1E Ga15 NFAT-bla reporter, FRET, antagonist; AID 571;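 active = inhibition above a set limit, the mean inhibition across every tested compound plus 3 SD, cut at about 29% in these data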;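 also: signal is the 460 over 535 nm emission ratio of beta-lactamase substrate; 0% = agonist plus DMSO wells and 100% = wells without agonist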
5HT1a ag: 5-HT1a (human) receptor agonism; P08908; CHO 5-HT1a Ga15 NFAT-bla reporter, FRET ratio; 0% basal, 100% maximal reference agonist; activation, % at 10 µM; 65,000 tested, 0.56% active; AID 567;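 active = activation above the screen-wide mean activation plus 3 SD, cut at about 19% in these data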;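 also: 0% = DMSO wells and 100% = 5-CT at EC100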
S1P1 ag pot: S1P1 (human) agonism or agonism potentiation. P21453. S1P1 CRE-bla cells, forskolin, beta-lactamase FRET, potentiator mode; S1P1 agonist co-added at EC20, 2 nM; 100% = saturating reference agonist, 0% = basal. activation, % at 9.5 µM. 56,000 tested, 0.57% active. AID 449;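 active = activation above a cutoff set at the mean activation of all tested compounds plus 3 SD, cut at about 54% in these data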;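 also: forskolin at 4 µM as EC80 and the EC20 agonist is SEW2871; 100% = SEW2871 at its EC100 plus forskolin at EC80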
Numbers without * were called inactive; nt = no result given. Hits are enriched below; roughly 3% of the tested compounds scored in any of these assays.

SMILES | 5HT1a antag | 5HT1E ag | S1P3 ag | HTR1E antagonist | 5HT1a ag | S1P1 ag pot
COc1ccccc1-n1c(=O)[nH]c2c(C(N)=O)nc(CC(C)C)nc21 | -8 | 0 | -1 | 7 | -1 | -19
Cc1cccc(-n2ncc3c(N(C)C4CCCCC4)ncnc32)c1 | 15 | 1 | -1 | 11 | -1 | 53*
CCN(CC)CC#CCOC(=O)C(O)(c1ccccc1)C1CCCCC1 (centres undefined) | nt | -1 | -4 | 8 | 1 | 6
CC1(C)CC(=O)C(/C=N/n2cnc3ccccc3c2=O)=C(O)C1 | 4 | -1 | 0 | 4 | -1 | 12
Cc1cc(C)n(Cc2ccc(C(=O)NCc3ccco3)o2)n1 | 8 | 1 | nt | -7 | -2 | nt
O=C(Nc1ccccc1)N1CC=C(c2ccccc2)CC1 | 13 | 0 | 1 | 0 | -2 | nt
COc1ccc(N2C(N)=C(C#N)C(c3cccnc3)C3=C2CC(C)(C)CC3=O)cc1 (centres undefined) | 10 | 0 | 0 | 3 | -1 | 0
CC(=O)Nc1ccc(S(=O)(=O)N(C)c2ccc(O)cc2)cc1 | 1 | 52* | -1 | 4 | -2 | 6
Cc1ccc(O)c(-c2cc(-c3ccccc3C)[nH]n2)c1 | 44* | 2 | 0 | -1 | -1 | nt
Cc1cccc(NC(=O)C2CCCN(c3nc(C)cc(C)n3)C2)c1 (centres undefined) | -2 | 13* | 0 | -6 | 0 | -10
COc1ccc(S(=O)(=O)N2CCC(C(=O)NCCC3=CCCCC3)CC2)cc1OC | -8 | 0 | -1 | -1 | 0 | nt
COc1cc2c(C(=O)N3CCN(C4CCCCC4)CC3)cn(CC(C)C)c(=O)c2cc1OC | -5 | 1 | -2 | 4 | -1 | -24
COC(=O)C1=C(N)Oc2cc(C)oc(=O)c2C1c1ccncc1 (centres undefined) | nt | 0 | 5 | -5 | -2 | 3
COc1ccc(-c2nnc(SCc3ccccc3F)o2)cc1OC | 10 | 0 | 1 | 30* | -1 | 42
COc1cccc(C2=NOC(C(=O)NCc3ccc(F)cc3)C2)c1 (centres undefined) | 37 | 1 | 0 | 17 | -4 | 4
O=C(c1ccco1)N1CCN(CC(O)COc2ccc3oc4ccccc4c3c2)CC1 (centres undefined) | 0 | 0 | 0 | -14 | 29* | 8
Cc1ccc2[nH]c(=O)c(C(c3nnnn3C3CCCC3)N(Cc3cccnc3)Cc3ccco3)cc2c1 (centres undefined) | 3 | 3 | 0 | -2 | 98* | -24
Cc1cccc(C)c1OCC(O)CN (centres undefined) | -3 | 24* | 0 | 3 | -4 | 7
CCOC(=O)c1cc2c(ccn2C)n1CC(=O)N1CCN(c2ccccc2)CC1 | 4 | 0 | 0 | -14 | -2 | 12
CC(NC(=O)Nc1nnc(C(F)(F)F)s1)(C(F)(F)F)C(F)(F)F | nt | 0 | -8 | 54* | 3 | 80*
CCN(CC)c1nc(Nc2ccc(Cl)cc2)nc(OCC#N)n1 | 31 | 0 | -1 | 33* | 1 | -16
COc1cc(-c2nn3c(-c4cccnc4)nnc3s2)cc(OC)c1OC | nt | 0 | 0 | 19 | -1 | -8
CC1=CC(C)(C)Nc2ccc(OC(=O)c3cccnc3)cc21 | 26 | 4 | 0 | 30* | 17 | 64*
CCOC(=O)C1CCN(c2ncnc3c2oc2ccccc23)CC1 | 20 | 0 | -1 | 2 | 0 | 97*
C=CCn1c2ccccc2c2nnc(SCCCn3c(=O)[nH]c4ccccc43)nc21 | 48* | 1 | nt | 21 | 10 | nt
SMILES | 5HT1a antag | 5HT1E ag | S1P3 ag | HTR1E antagonist | 5HT1a ag | S1P1 ag pot
Nc1ccc(N2CCOCC2)c(Cl)c1 | 0 | 0 | -1 | -6 | -3 | 93*
CCN(CC)c1nc(N2CCOCC2)c(C#N)c2c1CN(C)CC2 | nt | 52* | -2 | 5 | 2 | -24
COc1cccc(-c2nn(C)c3sc(C(=O)NCc4ccccn4)cc23)c1 | 20 | -1 | -1 | 42* | -1 | -14
O=C(c1cc(-c2ccco2)on1)N1CCN(C(c2ccccc2)c2ccccc2)CC1 | 43* | 0 | 0 | -16 | -5 | 60*
CCCc1cc(C(=O)Nc2sc(C)c(CC)c2C#N)no1 | -24 | 0 | -1 | -15 | -5 | 74*
COc1ccccc1N1CCN(CCCC(=O)c2ccc(F)cc2)CC1 | 93* | 3 | -2 | 11 | 4 | -10
O=C(O)c1cc(Cl)c(Cl)cc1C(=O)N1CCCC1 | -7 | 0 | -1 | 1 | -1 | 1
N=c1c(C(=O)NC2CCCC2)cc2c(=O)n3ccccc3nc2n1CCN1CCOCC1 | 11 | 18* | nt | -5 | 2 | nt
CC(=O)N1CCc2cc(S(=O)(=O)NCCC(=O)NCCc3ccc(C)cc3)ccc21 | -9 | 0 | -1 | 4 | -2 | 17
Cc1cc(-c2cccs2)c2c(n1)sc1c(=O)[nH]c(=O)[nH]c12 | -10 | 0 | 0 | 6 | 2 | nt
O=S(=O)(Nc1ccc(N2CCOCC2)cc1)c1cccs1 | -10 | 10* | -1 | 6 | -2 | 12
CCOc1cc(C)c(S(=O)(=O)Nc2ccc(Cl)cn2)cc1C | 12 | 27* | 0 | 7 | -2 | 26
CC1CCC(NC(=O)CN2C(=O)C3CCCN3c3ncc(Cl)cc32)CC1 (centres undefined) | 31 | -1 | -1 | 14 | -3 | 26
Cc1cc(C)n2c(=S)[nH]nc2n1 | -8 | 2 | 0 | 9 | -4 | -2
COc1ccccc1NC(=O)c1nnn(CC(=O)Nc2cccc(SC)c2)c1N | -9 | 1 | nt | -6 | 2 | nt
COC(=O)c1ccccc1NC(=O)Cn1c(-c2nonc2N)nc2ccccc21 | 74* | -1 | -2 | 81* | -2 | 20
CC(=O)Nc1ccc(C(=O)CSc2nnc(Cn3nnc4ccccc43)n2C)cc1 | -8 | 0 | 0 | -8 | 1 | -9
CSc1nc(N2CCOCC2)c2c3c(sc2n1)CCC3 | -4 | -2 | 0 | 29* | 1 | 17
CCCc1cc(=O)[nH]c(Nc2ccc(N3CCCCC3)cc2)n1 | 14 | 0 | -2 | 0 | 0 | 10
